From ChEMBL document CHEMBL1141703, “Synthesis and in vitro evaluation of imidazopyridazines as novel inhibitors of the malarial kinase PfPK7” (Bioorg Med Chem Lett, 2008)
Calls of active or inactive are those of the source. The rule behind the calls is not given here.

Assays:
[1] = molecular target: T1, Putative uncharacterized protein pk7 (Plasmodium falciparum, UniProt O96214); test: (§1) Inhibition of Plasmodium falciparum PK7
T1 sequence (O96214 whole entry): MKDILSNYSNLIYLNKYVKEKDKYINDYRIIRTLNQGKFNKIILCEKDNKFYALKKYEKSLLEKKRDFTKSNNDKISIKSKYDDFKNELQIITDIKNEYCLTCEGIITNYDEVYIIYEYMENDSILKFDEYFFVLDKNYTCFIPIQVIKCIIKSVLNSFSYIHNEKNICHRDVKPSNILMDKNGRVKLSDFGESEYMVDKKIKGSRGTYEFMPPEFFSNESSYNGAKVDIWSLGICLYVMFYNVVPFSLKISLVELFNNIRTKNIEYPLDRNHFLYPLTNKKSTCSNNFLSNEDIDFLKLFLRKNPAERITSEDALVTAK

[2] = molecular target: T2, Putative uncharacterized protein pk7 (Plasmodium falciparum) (UniProt O96214); test: as §1
T2 sequence (whole entry): T1 sequence (O96214 whole entry)

KB = test: Cytotoxicity against human KB cells; format: cell-based
Plasmodium falciparum [3] = test: Antimalarial activity against chloroquine-sensitive Plasmodium falciparum 3D7 by [3H]hypoxanthine uptake; format: functional, organism-based
Summary of the method: (§2)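 P. falciparum blood-stage growth measured by ³H-hypoxanthine incorporation, with chloroquine as the reference standard. Strains: 3D7, a drug-sensitive laboratory clone of the NF54 isolate, and K1 (Thailand), which is resistant to chloroquine, pyrimethamine and cycloguanil. Values are IC50 in μM.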

[4] = Selectivity index, ratio of IC50 for human KB cells to IC50 for Plasmodium falciparum 3D7; format: toxicity, cell-based; conditions: read-out: Ratio IC50
Summary of the method: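 Ratio of the human KB cell cytotoxicity IC50 to the P. falciparum 3D7 IC50. 3D7 is a drug-sensitive laboratory clone of the NF54 isolate. Parasite IC50 (μM) came from a 3H-hypoxanthine incorporation assay run with chloroquine as the standard.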

Plasmodium falciparum [5] = test: Antimalarial activity against multidrug-resistant Plasmodium falciparum K1 by [3H]hypoxanthine uptake; format: functional, organism-based; summary of the method: as §2

IC50 [1] [µM]	SMILES	other results
1.26	CN(Cc1cccnc1)c1ccc2ncc(-c3ccc(C#N)cc3)n2n1	
8	N#Cc1ccc(-c2cnc3ccc(NCc4ccc(N5CCOCC5)cc4)nn23)cc1	
0.75	N#Cc1ccc(-c2cnc3ccc(NCC4CCCO4)nn23)cc1 (stereo not given)	
25	CC(C)[C@@H](CO)Nc1ccc2ncc(-c3ccc(CC#N)cc3)n2n1	
21	CN(Cc1ccc(F)cc1)c1ccc2ncc(-c3ccc(CO)cc3)n2n1	
56	CN(Cc1ccc(F)cc1)c1ccc2ncc(-c3ccc(Cn4ccnc4)cc3)n2n1	
0.34	N#Cc1ccc(-c2cnc3ccc(NC4CCCCC4)nn23)cc1	
4.8	C[C@@H](N)c1cccc(N2CCOCC2)c1	
1.4	COCCNc1ccc2ncc(-c3ccc(C#N)cc3)n2n1	
25	C[C@H](N)c1cccc(N2CCOCC2)c1	
7.9	c1cncc(CNc2ccc3ncc(-c4ccncc4)n3n2)c1	
1.1	CN(Cc1ccc(F)cc1)c1ccc2ncc(-c3ccc(C(N)=O)cc3)n2n1	
103	CN(Cc1ccc(F)cc1)c1ccc2ncc(-c3ccc(CN4CCC(O)CC4)cc3)n2n1	
34	CN(Cc1ccc(F)cc1)c1ccc2ncc(-c3ccc(CNCO)cc3)n2n1	
43	CC(C)[C@H](N)c1cccc(N2CCOCC2)c1	
11.6	COc1ccc(-c2cnc3ccc(NCc4cccnc4)nn23)cc1	
111	CC(C)[C@@H](CO)Nc1ccc2ncc(-c3ccc(CC(=O)O)cc3)n2n1	
42	CN(Cc1ccc(F)cc1)c1ccc2ncc(-c3ccc(N)cc3)n2n1	

The next lines start with the molecule.

SMILES	IC50 [1] [µM]	other results
CC(C)[C@@H](N)c1cccc(N2CCOCC2)c1		Activity [2]: inactive
CC(C)[C@@H](CO)Nc1ccc2ncc(-c3ccc(N)cc3)n2n1	34	
N#Cc1ccc(-c2cnc3ccc(NC4CCCNC4)nn23)cc1 (racemic)	2.1	
CC(C)[C@@H](CO)Nc1ccc2ncc(-c3ccc(C(N)=O)cc3)n2n1	0.77	IC50 (KB): 13 µM; IC50 (Plasmodium falciparum [3]): 2.46 µM; selectivity ratio [4]: 5.27; IC50 (Plasmodium falciparum [5]): 3.89 µM
N#Cc1ccc(-c2cnc3ccc(NCCO)nn23)cc1	1	
N#Cc1ccc(-c2cnc3ccc(NCC4CC4)nn23)cc1	0.58	IC50 (KB): 21.2 µM; IC50 (Plasmodium falciparum [3]): 7.15 µM; selectivity ratio [4]: 2.96; IC50 (Plasmodium falciparum [5]): 12.7 µM
CC(C)[C@@H](CO)Nc1ccc2ncc(-c3ccc(C#N)cc3)n2n1	0.28	IC50 (KB): 52.2 µM; IC50 (Plasmodium falciparum [3]): 2.6 µM; selectivity ratio [4]: 20.1; IC50 (Plasmodium falciparum [5]): 6.86 µM
CN(Cc1ccc(F)cc1)c1ccc2ncc(-c3ccc(C#N)cc3)n2n1	1.07	
N#Cc1ccc(-c2cnc3ccc(NCc4cccnc4)nn23)cc1	0.81	
C[C@H](CO)Nc1ccc2ncc(-c3ccc(C#N)cc3)n2n1	1	
N#Cc1ccc(-c2cnc3ccc(N[C@H]4CC[C@H](O)CC4)nn23)cc1	0.13	IC50 (KB): 24 µM; IC50 (Plasmodium falciparum [3]): 1.03 µM; selectivity ratio [4]: 23.3; IC50 (Plasmodium falciparum [5]): 2.65 µM
COC[C@H](C)Nc1ccc2ncc(-c3ccc(C#N)cc3)n2n1	0.82	IC50 (KB): 25.8 µM; IC50 (Plasmodium falciparum [3]): 6.06 µM; selectivity ratio [4]: 4.25; IC50 (Plasmodium falciparum [5]): 10.5 µM
CC(C)[C@@H](CO)Nc1ccc2ncc(-c3ccc(CN)cc3)n2n1	104	
N#Cc1ccc(-c2cnc3ccc(N[C@H]4CCC[C@H](O)C4)nn23)cc1 (racemic)	0.26	
N#Cc1ccc(-c2cnc3ccc(N[C@H]4CCCC[C@@H]4O)nn23)cc1 (racemic)	0.22	
CC(C)[C@@H](CO)Nc1ccc2ncc(-c3ccc(CO)cc3)n2n1	7.4	
CCN(CC)CCCC(C)Nc1ccnc2cc(Cl)ccc12 (stereo not given) [CHLOROQUINE]		IC50 (KB): 97.5 µM
C[C@@H](CO)Nc1ccc2ncc(-c3ccc(C#N)cc3)n2n1	0.44	IC50 (KB): 21.2 µM; IC50 (Plasmodium falciparum [3]): 5.26 µM; selectivity ratio [4]: 4.03; IC50 (Plasmodium falciparum [5]): 9.93 µM
